Compound activity as filed in PubChem.
IDH1 mut inh = inhibitors of IDH1 R132H reductase, primary screen, biochemical, plate reader, single point; Isocitrate dehydrogenase [NADP] cytoplasmic (Homo sapiens), O75874; diaphorase/resazurin fluorescence, 60 min; inhibition, % at 10 µM; 70,000 compounds, 0.18% hits; AID 624101, 2012; in the data active = inhibition above about 34%; inconclusive = no clear call, values can overlap the other calls; inactive = below about 11%
Target sequence (O75874 whole entry R132H): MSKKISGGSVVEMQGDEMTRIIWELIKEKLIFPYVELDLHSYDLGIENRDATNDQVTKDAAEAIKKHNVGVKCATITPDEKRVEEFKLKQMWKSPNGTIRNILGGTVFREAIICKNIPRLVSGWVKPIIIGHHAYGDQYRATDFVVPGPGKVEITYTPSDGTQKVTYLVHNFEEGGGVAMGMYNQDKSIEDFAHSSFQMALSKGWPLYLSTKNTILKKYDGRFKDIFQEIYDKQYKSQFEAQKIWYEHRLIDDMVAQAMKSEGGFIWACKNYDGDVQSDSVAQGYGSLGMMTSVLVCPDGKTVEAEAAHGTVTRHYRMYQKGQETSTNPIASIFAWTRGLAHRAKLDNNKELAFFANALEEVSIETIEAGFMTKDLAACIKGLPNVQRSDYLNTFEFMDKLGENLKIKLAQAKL
T cruzi growth-1 = T. cruzi intracellular proliferation inhibitors, primary screen, cell-based, beta-gal Tulahuen parasites, NIH3T3 host, luminescence; T. cruzi beta-gal in NIH3T3, GalScreen luminescence, 90 h; inhibition, % at 8.34 µM; 77,000 compounds, 5.9% hits;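 active = mean inhibition above about 93%, with at least 55% of replicates each passing it, limit read from the data, passing the limit was not always enough; inconclusive = only one of those two conditions holds; inactive = neither condition holds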
GASC1 inh = inhibitors of GASC-1 (KDM4C) histone demethylase, primary screen, biochemical, single concentration HTS; inhibition, % at 12.5 µM; 96,000 compounds, 0.15% hits; Lysine-specific demethylase 4C (Homo sapiens), Q9H3R0; AID 720574, 2013; GST-KDM4C 2-372, H3K9me3 peptide, LANCE TR-FRET;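 active = mean replicate inhibition above about 25%, with at least 55% of replicates also reaching it, limit read from the data, passing the limit was not always enough; inconclusive = only one of those two conditions met; inactive = neither condition met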
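Assay system: GST-GASC-1 enzyme fragment 2-372 | Amount: 10 nM enzyme | Medium: HEPES buffer, pH 7.5, plus ascorbate | Reagent: H3K9me3 peptide substrate, Fe(II), 2-oxoglutarate | Doses: Single-point compound screen | Incubation: 30 min demethylation and 1 h detection at room temperature | Measured by: LANCE TR-FRET, excitation 340 nm, emissions 618 and 671 nm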
Pf Dd2 growth = P. falciparum Dd2 growth inhibitors, primary screen, SYBR Green fluorescence, single dose replicates. 94,000 compounds, 2.3% hits. 72 h; hits give low values. AID 1159554, 2015. activity change, % at 10 µM; in the data active = activity change below about -80%; inconclusive = no clear call, values can overlap the other calls
T cruzi growth-2 = T. cruzi intracellular proliferation inhibitors, confirmation, cell-based, NIH3T3 host, beta-gal parasite, luminescence, cherry-pick; shares compounds with T cruzi growth-1; T. cruzi beta-gal in NIH3T3, GalScreen luminescence, 90 h; inhibition, % at 8.35 µM; 5,600 compounds, 72% hits;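 active = mean replicate inhibition above about 95% and at least 55% of replicates individually reaching it, limit read from the data; inconclusive = only one of the two criteria is met; inactive = neither criterion is met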
T cruzi growth-3 = inhibitors of intracellular T. cruzi replication, confirmation, NIH3T3 host cells, beta-gal parasites, cherry-pick, set 2; shares compounds with T cruzi growth-1; T. cruzi beta-gal in NIH3T3, GalScreen luminescence, 90 h; inhibition, % at 2.09 µM; 5,600 compounds, 21% hits;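 active = mean inhibition above about 95%, with at least 55% of replicates also reaching it, limit read from the data; inconclusive = meets just one of the two conditions; inactive = meets neither condition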
3T3 cytotox = cytotoxicity in mouse NIH/3T3 fibroblasts, confirmation, cytotoxicity control for T. cruzi proliferation inhibitor project, cell-based, cherry-pick, single point | shares compounds with T cruzi growth-1 | NIH/3T3 viability, CellTiter-Glo ATP luminescence, 90 h | cytotoxicity (signal decrease), % at 8.35 µM | 5,600 compounds, 14% hits | AID 651742, 2012;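 active = mean signal decrease across replicates above about 35% based on untreated-well scatter, with enough replicates individually passing, limit read from the data; inconclusive = no rule stated though some were filed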
3T3 cytotox 2 = NIH/3T3 fibroblast cytotoxicity, confirmation, cytotoxicity control, cell-based, cherry-pick, single point, set 2 | NIH/3T3 viability, CellTiter-Glo ATP luminescence, 90 h | inhibition, % at 24.9 µM | shares compounds with T cruzi growth-1 | AID 651744, 2012 | 5,600 compounds, 56% hits;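 active = mean loss of cell viability signal at or above a set limit, and enough replicates individually reaching it; inconclusive = meets only the mean limit or only the replicate share; inactive = meets neither condition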
Numbers stand for hits; - = inactive; ? = inconclusive; . = not tested or not shown. Most compounds without a hit are left out; they make up all but 5.8% or so of the library.

SMILES | IDH1 mut inh | T cruzi growth-1 | GASC1 inh | Pf Dd2 growth | T cruzi growth-2 | T cruzi growth-3 | 3T3 cytotox | 3T3 cytotox 2
C[C@@H]1CCCCO[C@H](CN(C)C(=O)Nc2cccc3ccccc23)[C@H](C)CN([C@@H](C)CO)C(=O)c2cc(NC(=O)Cc3ccccc3)ccc2O1 | - | 107.3 | - | - | 103.1 | - | - | -
N#Cc1cccc(-c2ccc3c(c2)[C@H]2[C@H](CCN2C(=O)C2CCCCC2)[C@H](CO)N3)c1 | . | - | - | - | . | . | . | .
CCC[C@@H](O)[C@H](O)[C@@H]1CC(OC)=CC(=O)O1 | - | . | . | . | . | . | . | .
O=C(CSc1ncn(-c2ccccc2)n1)Nc1ccc(F)c(Cl)c1 | - | . | . | . | . | . | . | .
COc1ccc(CN(C)C[C@@H]2OCCCC[C@@H](C)Oc3ccc(NC(=O)Nc4ccccc4)cc3C(=O)N([C@H](C)CO)C[C@H]2C)cc1 | . | 110 | - | - | ? | - | - | 104
C[C@@H]1CN([C@@H](C)CO)C(=O)c2cccc(NC(=O)C3CCOCC3)c2O[C@@H]1CN(C)C(=O)Nc1cccc2ccccc12 | - | 100.1 | - | - | - | - | - | -
Cc1ccc([N+](=O)[O-])cc1NC(=O)CN(c1ccc(I)cc1)S(C)(=O)=O | - | . | . | . | . | . | . | .
C[C@H](CO)N1C[C@H](C)[C@H](CN(C)S(=O)(=O)c2ccc(F)cc2)Oc2ncc(-c3cccc(C(F)(F)F)c3)cc2C1=O | - | 109.0 | - | - | 102.0 | - | 42.3 | 53.5
C[C@H](CO)N1C[C@H](C)[C@H](CN(C)S(=O)(=O)c2cccc(F)c2)Oc2ncc(C#Cc3ccc(F)cc3)cc2C1=O | - | - | - | - | . | . | . | .
COc1ccc(-c2ccc3c(c2)O[C@@H](CN(C)C(=O)c2ccccc2F)[C@H](C)CN([C@H](C)CO)S3(=O)=O)cc1 | - | 114 | - | - | 105 | - | 40 | 70
O=C(C1CCOCC1)N1C[C@@H]2[C@H](c3ccccc31)[C@H](CO)N2C(=O)Cc1ccccc1 | . | - | - | - | . | . | . | .
COc1ccc(S(=O)(=O)N(C)C[C@@H]2OCCCC[C@@H](C)Oc3ccc(NC(=O)Nc4ccccc4)cc3C(=O)N([C@@H](C)CO)C[C@H]2C)cc1 | - | ? | - | - | 111 | - | - | -
C[C@H]1CN([C@@H](C)CO)S(=O)(=O)c2ccc(C#CC(C)(C)O)cc2O[C@H]1CN(C)Cc1ccccc1 | . | - | . | - | . | . | . | .
CC(C)c1ccc(OCC(=O)Nc2ccc(O)cc2C(=O)O)cc1 | - | . | . | . | . | . | . | .
O=C(CSc1nnnn1-c1ccccc1)Nc1ccc(Oc2ccccc2)cc1 | - | . | . | . | . | . | . | .
CSc1ccccc1NC(=O)CN(c1ccc(Cl)cc1)S(C)(=O)=O | - | . | . | . | . | . | . | .
O=C(C[C@@H]1C[C@H]2c3cc(NC(=O)CC4CC4)ccc3O[C@H]2[C@H](CO)O1)NCc1cccnc1 | - | 108.6 | - | - | - | - | - | -
Cc1ccc(S(=O)(=O)Nc2ccc3c(c2)C(=O)N([C@@H](C)CO)C[C@H](C)[C@@H](CN(C)C(=O)Nc2ccc(F)cc2)OCCCC[C@@H](C)O3)cc1 | - | 98 | - | -82 | 107 | - | - | -
C[C@H]1CN([C@@H](C)CO)S(=O)(=O)c2ccc(C3=CCCC3)cc2O[C@@H]1CN(C)Cc1ccncc1 | . | 117.4 | - | - | 98.2 | ? | 45.0 | 96.9
Cc1cccc(S(=O)(=O)N2CCCCN3[C@@H](CO)[C@H](c4ccc(-c5ccccc5)cc4)[C@@H]3C2)c1 | . | - | . | - | . | . | . | .
Cc1ccc(Nc2nc(Nc3ccc(C)cc3)nc(Sc3nnc(C)s3)n2)cc1 | - | . | . | . | . | . | . | .
C[C@@H]1CCCCO[C@H](CN(C)S(=O)(=O)c2ccc(F)cc2)[C@H](C)CN([C@@H](C)CO)C(=O)c2cc(NC(=O)c3ccccc3)ccc2O1 | . | . | - | - | . | . | . | .
CN(C)C(=O)c1cccc(-c2ccc3c(c2)[C@@H]2[C@@H](CCN2C(=O)C2CC2)[C@H](CO)N3)c1 | . | - | - | - | . | . | . | .
O=C(NC[C@H]1[C@H](c2ccccc2)[C@H](CO)N1Cc1ccccn1)C1CCCC1 | . | 97.1 | - | - | - | - | - | -
COc1cc2nc(SCC(N)=O)n3nc(CCn4c(C)nc5ccccc54)nc3c2cc1OC | - | . | . | . | . | . | . | .
SMILES | IDH1 mut inh | T cruzi growth-1 | GASC1 inh | Pf Dd2 growth | T cruzi growth-2 | T cruzi growth-3 | 3T3 cytotox | 3T3 cytotox 2
C[C@H](CO)N1C[C@H](C)[C@H](CN(C)S(C)(=O)=O)Oc2cc(C#Cc3ccc(F)cc3)ccc2S1(=O)=O | - | 115 | - | - | 103 | - | - | 51
C[C@@H]1CN([C@@H](C)CO)C(=O)c2cc(NC(=O)CCC(F)(F)F)ccc2O[C@@H](C)CCCCO[C@H]1CN(C)Cc1ccc(Cl)c(Cl)c1 | - | - | - | - | . | . | . | .
CN(C)C(=O)c1cccc(-c2ccc3c(c2)[C@H]2[C@H](CCN2C(=O)C2CC2)[C@@H](CO)N3)c1 | . | 112 | - | -94 | - | - | - | -
COC(=O)c1cc(OC)c(OC)cc1NC(=O)C(C)Oc1ccc(Br)cc1 (configuration not stated) | - | . | . | . | . | . | . | .
O=C(C[C@H]1C[C@@H]2c3cc(NC(=O)C4CCOCC4)ccc3O[C@@H]2[C@@H](CO)O1)NCc1ccc(Oc2ccccc2)cc1 | - | 155.6 | - | - | - | - | - | -
O=C(Nc1cccc(F)c1)N1CCCCN2[C@@H](CO)[C@H](c3ccc(-c4ccccc4F)cc3)[C@@H]2C1 | . | 109.8 | - | - | 99.1 | - | 81.8 | 106.6
Cc1ccc2nc(-c3ccccn3)cc(C(=O)Nc3sc4c(c3C(N)=O)CCc3ccccc3-4)c2c1 | - | . | . | . | . | . | . | .
Cc1cc(=O)[nH]c(SCCOc2c(C)ccc(C)c2Cl)n1 | - | . | . | . | . | . | . | .
